Paper PMC4721220 (Expert opinion on investigational drugs, 2013)
Where a SMILES comes first, the peptide text is derived from it.

Key:
[1] = system: male or female rats; assay: Behavioral safety; assay type: in vivo, rat
[2] = system: dog-isolated Purkinje fibers; assay: Electrophysiology in dog-isolated Purkinje fibers; assay type: cell-based; conditions: concentrations up to 1 mM, the highest evaluated
[3] = system: rats; assay: Pentylenetetrazole convulsant activity; assay type: in vivo, rat; conditions: single dose 500 mg/kg IV, 60 min following pentylenetetrazole administration
[4] = system: conscious instrumented dogs; assay: Cardiovascular safety in conscious instrumented dogs; assay type: in vivo, dog; conditions: single IV bolus doses up to 500 mg/kg
[5] = system: mouse lymphoma; assay: Mouse lymphoma assay; assay type: cell-based
[6] = system: mouse; assay: Mouse micronucleus assay; conditions: in vivo
[7] = Plasma pharmacokinetics in dogs; assay type: in vivo, dog
[8] = system: subjects with major depressive disorder; assay: Phase IIa safety; assay type: in vivo, human
Method in brief: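 Randomized, double-blind, placebo-controlled, parallel-group trial at 12 US centres (116 adults). Subjects had MDD by SCID and <25% response (ATRQ) to antidepressants in the current episode, followed by a 14-day antidepressant washout. Each received a single IV infusion over 3–15 min of normal saline or 1, 5, 10 or 30 mg/kg test compound. Subjects stayed ≥24 h in unit, with continuous ECG and pulse oximetry to 4 h, then follow-up visits.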

[9] = system: conscious rats; assay: Respiratory safety, plethysmography in conscious rats; assay type: in vivo, rat; conditions: single IV bolus dose up to 415 mg/kg, the highest dose evaluated
[10] = system: rats; assay: Single-dose IV toxicology study in rats; assay type: in vivo, rat
Method in brief: (§1)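 Single IV doses up to 1000 mg/kg were given to rats and dogs. End-points were clinical observations, body weight, clinical chemistry, hematology, urinalysis, and gross and microscopic pathology.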

[11] = Plasma pharmacokinetics in rats; assay type: in vivo, rat
[12] = Ames mutagenesis assay
[13] = system: dogs; assay: Single-dose IV toxicology study in dogs; assay type: in vivo, dog
Method in brief: as §1

[14] = Phase I safety and pharmacokinetics study in normal human volunteers; assay type: in vivo; conditions: for t1/2 initial / AUC(0-inf) / Cmax / clearance: plasma; for t1/2 initial: normal human volunteers, Mean ± SEM, n = 4; for Vd / AUC(0-inf) / Cmax / clearance: human, iv; for Vd: in vivo
Method in brief: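 Normal volunteers received a single IV dose via the antecubital vein, over a dose range of 0.5–25 mg/kg. Plasma Cmax and AUC were determined, with n = 4 subjects per dose, reported as Mean ± SEM.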

[15] = Compatibility with human blood, serum and plasma in vitro; conditions: concentrations up to 3 mg/ml in vitro
[16] = system: dogs; assay: 90-day twice-weekly IV repeated-dose study in dogs; assay type: in vivo, dog; conditions: up to 200 mg/kg (highest evaluated)
[17] = system: rats; assay: 90-day twice-weekly IV repeated-dose study in rats; assay type: in vivo, rat; conditions: up to 300 mg/kg (highest evaluated)
[18] = target: hERG channel (Homo sapiens, UniProt Q12809); assay: hERG assay; assay type: cell-based; conditions: concentrations up to 5 mM
Sequence of hERG channel (Q12809 whole entry): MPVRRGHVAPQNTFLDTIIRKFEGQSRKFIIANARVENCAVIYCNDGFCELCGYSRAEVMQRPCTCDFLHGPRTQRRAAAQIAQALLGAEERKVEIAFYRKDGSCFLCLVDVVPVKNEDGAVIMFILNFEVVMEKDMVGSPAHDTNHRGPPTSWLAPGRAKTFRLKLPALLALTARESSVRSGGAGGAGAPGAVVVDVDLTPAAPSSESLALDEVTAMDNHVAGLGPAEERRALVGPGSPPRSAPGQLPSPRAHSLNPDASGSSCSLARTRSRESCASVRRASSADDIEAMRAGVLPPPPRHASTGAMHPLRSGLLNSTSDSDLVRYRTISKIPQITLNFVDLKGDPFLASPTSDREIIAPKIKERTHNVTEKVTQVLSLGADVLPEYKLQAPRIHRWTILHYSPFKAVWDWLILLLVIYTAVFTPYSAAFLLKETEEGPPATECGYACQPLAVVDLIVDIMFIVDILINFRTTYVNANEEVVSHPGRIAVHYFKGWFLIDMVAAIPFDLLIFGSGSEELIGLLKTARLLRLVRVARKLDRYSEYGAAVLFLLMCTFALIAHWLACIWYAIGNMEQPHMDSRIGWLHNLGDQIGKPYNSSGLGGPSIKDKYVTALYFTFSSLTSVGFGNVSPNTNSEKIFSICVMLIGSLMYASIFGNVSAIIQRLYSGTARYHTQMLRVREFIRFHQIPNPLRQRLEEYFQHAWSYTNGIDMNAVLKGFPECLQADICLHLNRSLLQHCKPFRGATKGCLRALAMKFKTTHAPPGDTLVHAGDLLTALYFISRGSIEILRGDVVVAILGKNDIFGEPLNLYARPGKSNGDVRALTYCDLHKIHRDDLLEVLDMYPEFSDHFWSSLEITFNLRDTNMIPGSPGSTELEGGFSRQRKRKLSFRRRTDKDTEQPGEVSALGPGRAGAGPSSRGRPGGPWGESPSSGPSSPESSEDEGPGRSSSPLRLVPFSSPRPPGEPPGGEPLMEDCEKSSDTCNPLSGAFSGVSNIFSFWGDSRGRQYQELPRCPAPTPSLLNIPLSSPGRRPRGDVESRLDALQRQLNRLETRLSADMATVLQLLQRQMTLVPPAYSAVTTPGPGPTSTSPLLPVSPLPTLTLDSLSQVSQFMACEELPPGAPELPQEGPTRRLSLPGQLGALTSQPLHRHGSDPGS

[19] = twice-weekly dosing for 3 months

C[C@@H](O)[C@H](N)C(=O)N1CCC[C@H]1C(=O)N1CCC[C@H]1C(=O)N[C@H](C(N)=O)[C@@H](C)O [GLYX-13] (H-TPPT-NH2)
hyperlocomotion (signal for psychotomimetic effects) ([1]; any dose evaluated): did not induce hyperlocomotion | adverse behavioral responses ([1]; single doses up to 500 mg/kg IV, the highest dose evaluated, male or female rats): No adverse behavioral responses | motor coordination ([1]; up to 500 mg/kg IV, male or female rats): did not affect motor coordination | electrophysiological parameters in Purkinje fibers [2]: did not significantly alter any of the electrophysiological parameters | convulsant activity [3]: did not affect convulsant activity | heart rate, blood pressure, ECG parameters [4]: nor did GLYX-13 administered at single IV bolus doses up to 500 mg/kg affect heart rate, blood pressure, or any ECG parameter | mouse lymphoma assay [5]: inactive | mouse micronucleus assay [6]: inactive | plasma half-life ([7]; 20 – 200 mg/kg IV): 5 to 8 min | half-life after repeated dosing [7, 19]: retained its short half-life | suicidality (Columbia-Suicide Severity Rating Scale) ([8]; 14- or 28-day course of observation following dosing): did not cause any increase in suicidality | BPRS+ score (psychotomimetic effects) ([8]; any time following dosing): did not increase BPRS+ score | treatment-related serious adverse events ([8]; single IV dose 1, 5, 10 or 30 mg/kg): No treatment-related serious adverse events | respiratory parameters [9]: nor did GLYX-13 affect any respiratory parameter | tolerability, single doses ([10]; doses up to 500 mg/kg IV): well tolerated | toxicology findings, single dose ([10]; doses up to 1000 mg/kg IV): No observational, body weight, clinical chemistry, hematology, urinalysis, or gross or microscopic pathological signals were observed | plasma half-life ([11]; 30 – 300 mg/kg IV): 2 to 3 min | half-life after repeated dosing [11, 19]: retained its short half-life | Ames mutagenesis [12]: inactive | tolerability, single doses ([13]; doses up to 500 mg/kg IV): well tolerated | toxicology findings, single dose ([13]; doses up to 1000 mg/kg IV): No observational, body weight, clinical chemistry, hematology, urinalysis, or gross or microscopic pathological signals were observed | t1/2 initial ([14]; 1 mg/kg IV): 4.7 ± 0.5 min | t1/2 initial ([14]; 5 mg/kg IV): 7.4 ± 0.9 min | t1/2 initial ([14]; 10 mg/kg IV): 9.0 ± 0.6 min | t1/2 initial ([14]; 20 mg/kg IV): 14.0 ± 2.1 min | increase of Cmax with dose ([14]; dose range 0.5 – 10 mg/kg IV): supralinearly | increase of AUC with dose ([14]; dose range 0.5 – 25 mg/kg IV): supralinearly | increase of Cmax with dose ([14]; dose range 10–25 mg/kg IV): linearly | Vd ([14]; 1 mg/kg): 0.17 ± 0.03 L/kg | Vd ([14]; 5 mg/kg): 0.31 ± 0.14 L/kg | Vd ([14]; 10 mg/kg): 0.12 ± 0.01 L/kg | Vd ([14]; 20 mg/kg): 0.1 ± 0.03 L/kg | AUC(0-inf) ([14]; 1 mg/kg): 533 ng·h/mL | Cmax ([14]; 1 mg/kg): 5.2 ± 0.9 µg/mL | clearance ([14]; 1 mg/kg): 33.7 mL/min/kg | AUC(0-inf) ([14]; 5 mg/kg): 4800 ng·h/mL | Cmax ([14]; 5 mg/kg): 26 ± 11 µg/mL | clearance ([14]; 5 mg/kg): 34.8 mL/min/kg | AUC(0-inf) ([14]; 10 mg/kg): 19400 ng·h/mL | Cmax ([14]; 10 mg/kg): 100 ± 21 µg/mL | clearance ([14]; 10 mg/kg): 9 mL/min/kg | AUC(0-inf) ([14]; 20 mg/kg): 67200 ng·h/mL | Cmax ([14]; 20 mg/kg): 182 ± 56 µg/mL | clearance ([14]; 20 mg/kg): 5 mL/min/kg | compatibility with human blood, serum, and plasma [15]: completely compatible | tolerability, repeated dose [16]: well tolerated | tolerability, repeated dose [17]: well tolerated | current through the hERG channel [18]: did not affect current through the hERG channel
